≈ marks a conversion by molar mass, not a printed value.
Tests used:
Staphylococcus aureus [1] = assay: Antimicrobial activity against Staphylococcus aureus ATCC25943 assessed as absence of growth after 18 hrs by MTT assay; type: functional; conditions: ATCC25943, 18 h
Outline: (§1)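 Strains were pre-grown on nutrient agar for 24 h at 37 °C. Inoculum was 1 × 10^6 cfu/mL in normal saline, set against a 0.5 McFarland standard. Compounds were dissolved in DMSO and serially diluted in cation-adjusted Mueller-Hinton broth (20 mg/L Ca2+, 10 mg/L Mg2+) over 512 to 0.5 mg/L. Plates ran 18 h at 37 °C. MTT was added for 20 min; blue meant growth. MIC is the lowest concentration without growth.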

Staphylococcus aureus [2] = assay: Antimicrobial activity against methicillin-resistant Staphylococcus aureus EMRSA-15 assessed as absence of growth after 18 hrs by MTT assay; type: functional; conditions: EMRSA-15, 18 h; outline: as §1
Staphylococcus aureus [3] = assay: Antimicrobial activity against methicillin-resistant Staphylococcus aureus XU212 assessed as absence of growth after 18 hrs by MTT assay; type: functional; conditions: XU212, 18 h; outline: as §1
Staphylococcus aureus [4] = assay: Antimicrobial activity against multi-drug-resistant Staphylococcus aureus SA-1199B expressing NorA efflux pump assessed as absence of growth after 18 hrs by MTT assay; type: functional; outline: as §1
Staphylococcus aureus [5] = assay: Antimicrobial activity against macrolide-resistant Staphylococcus aureus RN4220 assessed as absence of growth after 18 hrs by MTT assay; conditions: RN4220, 18 h
Staphylococcus aureus [6] = assay: Antimicrobial activity against methicillin-resistant Staphylococcus aureus EMRSA-16 assessed as absence of growth after 18 hrs by MTT assay; type: functional; conditions: EMRSA-16, 18 h; outline: as §1
Staphylococcus aureus [7] = assay: Bactericidal activity against multi-drug-resistant Staphylococcus aureus SA-1199B expressing NorA efflux pump incubated for 24 hrs followed by transfer to Petri dishes and measured after 24 hrs; conditions: read-out: MBC99.9

Row | SMILES | MIC (Staphylococcus aureus [1]) [µg/mL] | MIC (Staphylococcus aureus [2]) [µg/mL] | MIC (Staphylococcus aureus [3]) [µg/mL] | MIC (Staphylococcus aureus [4]) [µg/mL] | MIC (Staphylococcus aureus [5]) [µg/mL] | MIC (Staphylococcus aureus [6]) [µg/mL] | MBC (Staphylococcus aureus [7]) [µg/mL]
1 | CCn1cc(C(=O)O)c(=O)c2cc(F)c(N3CCNCC3)cc21 [NORFLOXACIN] | 0.5 (≈ 1.57 µM) | 0.5 (≈ 1.57 µM) | 8 (≈ 25.1 µM) | 32 (≈ 100 µM) | 0.5 (≈ 1.57 µM) | 128 (≈ 401 µM) | 
2 | CC(C)=CCNC(=N)NCC=C(C)C [PTEROGYNIDINE] | 4 (≈ 20.5 µM) | 4 (≈ 20.5 µM) | 4 (≈ 20.5 µM) | 4 (≈ 20.5 µM) | 4 (≈ 20.5 µM) | 4 (≈ 20.5 µM) | 4 (≈ 20.5 µM)
3 | CC(C)=CCN=C(N)N [GALEGINE] | 4 (≈ 31.4 µM) | 4 (≈ 31.4 µM) | 4 (≈ 31.4 µM) | 4 (≈ 31.4 µM) | 4 (≈ 31.4 µM) | 4 (≈ 31.4 µM) | 4 (≈ 31.4 µM)
4 | CC(C)=CCC/C(C)=C/C=N/C(N)N | 16 (≈ 81.9 µM) | 16 (≈ 81.9 µM) | 8 (≈ 41 µM) | 32 (≈ 164 µM) | 16 (≈ 81.9 µM) | 8 (≈ 41 µM) | 
5 | CC(C)=CCC/C(C)=C/CNC(=N)NC/C=C(\C)CCC=C(C)C [NITENSIDINE A] | 16 (≈ 48.3 µM) | 16 (≈ 48.3 µM) | 8 (≈ 24.1 µM) | 32 (≈ 96.5 µM) | 16 (≈ 48.3 µM) | 8 (≈ 24.1 µM) | 
6 | CC(C)=CCN=C(NCC=C(C)C)NCC=C(C)C | > 512 | > 512 | > 512 | > 512 | > 512 | > 512 | 
7 | CC(C)=C/C=C/C1(C)CCN=C(N)N1 (configuration not stated) [NITENSIDINE E] | 16 (≈ 82.8 µM) | 32 (≈ 166 µM) | 8 (≈ 41.4 µM) | 32 (≈ 166 µM) | 16 (≈ 82.8 µM) | 8 (≈ 41.4 µM) | 
8 | CC(C)=CCC/C(C)=C/CN(C)C(=N)N(C)C/C=C(\C)CCC=C(C)C [NITENSIDINE C] | 16 (≈ 44.5 µM) | 32 (≈ 89 µM) | 8 (≈ 22.2 µM) | 32 (≈ 89 µM) | 16 (≈ 44.5 µM) | 8 (≈ 22.2 µM) | 
9 | CC(C)=CCC/C(C)=C/CNC(=O)NC/C=C(\C)CCC=C(C)C | > 512 | > 512 | > 512 | > 512 | > 512 | > 512 | 
10 | CC(C)=CCC/C(C)=C/CNC(=S)NC/C=C(\C)CCC=C(C)C | 128 (≈ 367 µM) | > 512 | 128 (≈ 367 µM) | 128 (≈ 367 µM) | 128 (≈ 367 µM) | 32 (≈ 91.8 µM) | 

— ChEMBL document CHEMBL3351297, “In Vitro Antibacterial Activity of Prenylated Guanidine Alkaloids from Pterogyne nitens and Synthetic Analogues” (2014)
